# Reference: ChEMBL document CHEMBL1806357, “A regioselective synthesis of some new pyrazol-1'-ylpyrazolo[1,5-a]pyrimidines in aqueous medium and their evaluation as antimicrobial agents” (2011)
# Columns and labels:
# Escherichia coli [1] = experiment: Antibacterial activity against Escherichia coli ATCC 8739 at 2 mg/ml after 24 hrs by agar-well diffusion technique; format: functional; details: ATCC 8739, 24 h, read-out: DIZ
# Procedure, shortened: (§1)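 Agar-well diffusion used MHA seeded with 24 h cultures at 0.5 McFarland (1 × 10^6 CFU/ml). 100 µl of compound (2 mg/ml in DMSO, filter-sterilized) went into each 6 mm well. Plates were incubated upright at 37 ± 1 °C for 24 h, and the inhibition zone diameter was measured in mm. DMSO was the negative control. Values are the mean of three replicates.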
# Pseudomonas aeruginosa [2] = experiment: Antibacterial activity against Pseudomonas aeruginosa ATCC 25668 at 2 mg/ml after 24 hrs by agar-well diffusion technique; format: functional; details: ATCC 25668, 24 h, read-out: DIZ; procedure, shortened: as §1
# Staphylococcus aureus [3] = experiment: Antibacterial activity against Staphylococcus aureus ATCC 9144 at 2 mg/ml after 24 hrs by agar-well diffusion technique; format: functional; details: ATCC 9144, 24 h, read-out: DIZ; procedure, shortened: as §1
# Bacillus cereus [4] = experiment: Antibacterial activity against Bacillus cereus ATCC 11778 at 2 mg/ml after 24 hrs by agar-well diffusion technique; format: functional; details: ATCC 11778, 24 h, read-out: DIZ; procedure, shortened: as §1
# Escherichia coli [5] = experiment: Antibacterial activity against Escherichia coli ATCC 8739 after 24 hrs by broth microdilution method; format: functional
# Pseudomonas aeruginosa [6] = experiment: Antibacterial activity against Pseudomonas aeruginosa ATCC 25668 after 24 hrs by broth microdilution method; format: functional
# Staphylococcus aureus [7] = experiment: Antibacterial activity against Staphylococcus aureus ATCC 9144 after 24 hrs by broth microdilution method; format: functional
# Bacillus cereus [8] = experiment: Antibacterial activity against Bacillus cereus ATCC 11778 after 24 hrs by broth microdilution method; format: functional
# Aspergillus terreus [9] = experiment: Antifungal activity against Aspergillus terreus at 10 ug/ml after 7 days by poisoned food technique relative to control; format: functional
# Procedure, shortened: (§2)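 Poisoned food technique with soil-isolated fungi on PDA. Compound from a 1 mg/ml DMSO stock was added to molten agar at 40 ± 2 °C to give 10, 50, 100 or 200 µg/ml. A 6 mm mycelial disc from a 6-day culture was placed centrally, and plates were held at 28 ± 1 °C. Radial growth was measured after 7 days, and % inhibition was calculated against PDA/DMSO control, in triplicate.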
# Aspergillus terreus [10] = experiment: Antifungal activity against Aspergillus terreus at 50 ug/ml after 7 days by poisoned food technique relative to control; format: functional; procedure, shortened: as §2
# Aspergillus terreus [11] = experiment: Antifungal activity against Aspergillus terreus at 100 ug/ml after 7 days by poisoned food technique relative to control; format: functional; procedure, shortened: as §2
# Aspergillus terreus [12] = experiment: Antifungal activity against Aspergillus terreus at 200 ug/ml after 7 days by poisoned food technique relative to control; format: functional; procedure, shortened: as §2
# Alternaria alternata [13] = experiment: Antifungal activity against Alternaria alternata at 10 ug/ml after 7 days by poisoned food technique relative to control; format: functional; procedure, shortened: as §2
# Alternaria alternata [14] = experiment: Antifungal activity against Alternaria alternata at 50 ug/ml after 7 days by poisoned food technique relative to control; format: functional; procedure, shortened: as §2
# Alternaria alternata [15] = experiment: Antifungal activity against Alternaria alternata at 100 ug/ml after 7 days by poisoned food technique relative to control; format: functional; procedure, shortened: as §2
# Alternaria alternata [16] = experiment: Antifungal activity against Alternaria alternata at 200 ug/ml after 7 days by poisoned food technique relative to control; format: functional; procedure, shortened: as §2
# Fusarium oxysporum [17] = experiment: Antifungal activity against Fusarium oxysporum at 10 ug/ml after 7 days by poisoned food technique relative to control; format: functional; procedure, shortened: as §2
# Fusarium oxysporum [18] = experiment: Antifungal activity against Fusarium oxysporum at 50 ug/ml after 7 days by poisoned food technique relative to control; format: functional; procedure, shortened: as §2
# Fusarium oxysporum [19] = experiment: Antifungal activity against Fusarium oxysporum at 100 ug/ml after 7 days by poisoned food technique relative to control; format: functional; procedure, shortened: as §2
# Fusarium oxysporum [20] = experiment: Antifungal activity against Fusarium oxysporum at 200 ug/ml after 7 days by poisoned food technique relative to control; format: functional; procedure, shortened: as §2
# Helminthosporium [21] = experiment: Antifungal activity against Helminthosporium sp. at 10 ug/ml after 7 days by poisoned food technique relative to control; format: functional; procedure, shortened: as §2
# Helminthosporium [22] = experiment: Antifungal activity against Helminthosporium sp. at 50 ug/ml after 7 days by poisoned food technique relative to control; format: functional; procedure, shortened: as §2
# Helminthosporium [23] = experiment: Antifungal activity against Helminthosporium sp. at 100 ug/ml after 7 days by poisoned food technique relative to control; format: functional; procedure, shortened: as §2
# Helminthosporium [24] = experiment: Antifungal activity against Helminthosporium sp. at 200 ug/ml after 7 days by poisoned food technique relative to control; format: functional; procedure, shortened: as §2
# Helminthosporium [25] = experiment: Antifungal activity against Helminthosporium sp. at 10 ug/ml after 7 days by poisoned food technique relative to 10 ug/ml mancozeb; format: functional
# Alternaria alternata [26] = experiment: Antifungal activity against Alternaria alternata at 10 ug/ml after 7 days by poisoned food technique relative to 10 ug/ml mancozeb; format: functional
# Fusarium oxysporum [27] = experiment: Antifungal activity against Fusarium oxysporum at 10 ug/ml after 7 days by poisoned food technique relative to 10 ug/ml mancozeb; format: functional
# Escherichia coli [28] = experiment: Antibacterial activity against Escherichia coli ATCC 8739 at 1 mg/ml after 24 hrs by agar-well diffusion technique; format: functional; details: ATCC 8739, 24 h, read-out: DIZ
# Pseudomonas aeruginosa [29] = experiment: Antibacterial activity against Pseudomonas aeruginosa ATCC 25668 at 1 mg/ml after 24 hrs by agar-well diffusion technique; format: functional; details: ATCC 25668, 24 h, read-out: DIZ
# Staphylococcus aureus [30] = experiment: Antibacterial activity against Staphylococcus aureus ATCC 9144 at 1 mg/ml after 24 hrs by agar-well diffusion technique; format: functional; details: ATCC 9144, 24 h, read-out: DIZ
# Bacillus cereus [31] = experiment: Antibacterial activity against Bacillus cereus ATCC 11778 at 1 mg/ml after 24 hrs by agar-well diffusion technique; format: functional; details: ATCC 11778, 24 h, read-out: DIZ
# Escherichia coli [32] = experiment: Antibacterial activity against Escherichia coli ATCC 8739 at 4 ug/ml after 24 hrs by agar-well diffusion technique; format: functional, organism-based
# Procedure, shortened: (§3)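 Agar-well diffusion. Bacteria were kept at 5–8 °C on Brain Heart Infusion agar. Inocula came from 24 h cultures adjusted to 0.5 McFarland (1 × 10^6 CFU/ml). 100 µl was seeded into 20 ml molten Mueller Hinton agar. 6 mm wells received 100 µl of sample, with gentamicin standard at 4 µg/ml and DMSO as negative control. Plates ran 24 h at 37 ± 1 °C; inhibition zone diameter in mm.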
# Pseudomonas aeruginosa [33] = experiment: Antibacterial activity against Pseudomonas aeruginosa ATCC 25668 at 4 ug/ml after 24 hrs by agar-well diffusion technique; format: functional, organism-based; procedure, shortened: as §3
# Staphylococcus aureus [34] = experiment: Antibacterial activity against Staphylococcus aureus ATCC 9144 at 4 ug/ml after 24 hrs by agar-well diffusion technique; format: functional, organism-based; procedure, shortened: as §3
# Bacillus cereus [35] = experiment: Antibacterial activity against Bacillus cereus ATCC 11778 at 4 ug/ml after 24 hrs by agar-well diffusion technique; format: functional, organism-based; procedure, shortened: as §3
Compound,zone of inhibition at 2000 µg/mL (Escherichia coli [1]) [mm],zone of inhibition at 2000 µg/mL (Pseudomonas aeruginosa [2]) [mm],zone of inhibition at 2000 µg/mL (Staphylococcus aureus [3]) [mm],zone of inhibition at 2000 µg/mL (Bacillus cereus [4]) [mm],"MIC (Escherichia coli [5]; ATCC 8739, 24 h) [µg/mL]","MIC (Pseudomonas aeruginosa [6]; ATCC 25668, 24 h) [µg/mL]","MIC (Staphylococcus aureus [7]; ATCC 9144, 24 h) [µg/mL]","MIC (Bacillus cereus [8]; ATCC 11778, 24 h) [µg/mL]",Activity (Aspergillus terreus [9]) [%],Activity (Aspergillus terreus [10]) [%],Activity (Aspergillus terreus [11]) [%],Activity (Aspergillus terreus [12]) [%],Activity (Alternaria alternata [13]) [%],Activity (Alternaria alternata [14]) [%],Activity (Alternaria alternata [15]) [%],Activity (Alternaria alternata [16]) [%],Activity (Fusarium oxysporum [17]) [%],Activity (Fusarium oxysporum [18]) [%],Activity (Fusarium oxysporum [19]) [%],Activity (Fusarium oxysporum [20]) [%],other results
Cc1cc(C)n2nc(-n3nc(C)cc3C)cc2n1,7,7,7,7,> 400,> 400,400,> 400,9.87,33.7,68.5,73.2,47.5,69.5,71.6,73.1,56,67,67,71.9,Activity (Helminthosporium [21]): 42.2%; Activity (Helminthosporium [22]): 66.6%; Activity (Helminthosporium [23]): 79.2%; Activity (Helminthosporium [24]): 79.2%; fold change (FC) (Helminthosporium [25]): 3.4; fold change (FC) (Alternaria alternata [26]): 2.6; fold change (FC) (Fusarium oxysporum [27]): 2
COc1ccc(-c2cc(C)nn2-c2cc3nc(C)cc(-c4ccc(OC)cc4)n3n2)cc1,8,8,8,8,> 100,> 100,> 100,> 100,2.5,6.25,7.5,11.3,0,0,11.1,11.1,6.55,3.27,26.2,20,Activity (Helminthosporium [21]): 0%; Activity (Helminthosporium [22]): 0%; Activity (Helminthosporium [23]): 27.7%; Activity (Helminthosporium [24]): 62.2%
CC(=O)NC[C@H]1CN(c2ccc(N3CCOCC3)c(F)c2)C(=O)O1 [LINEZOLID],–,–,–,–,> 100,> 100,–,> 100,–,–,–,–,–,–,–,–,–,–,–,–,zone of inhibition at 1000 µg/mL (Escherichia coli [28]): 12 mm; zone of inhibition at 1000 µg/mL (Pseudomonas aeruginosa [29]): 8.5 mm; zone of inhibition at 1000 µg/mL (Staphylococcus aureus [30]): 18 mm; zone of inhibition at 1000 µg/mL (Bacillus cereus [31]): 10 mm
Cc1cc(-c2ccc(Cl)cc2)n2nc(-n3nc(C)cc3-c3ccc(Cl)cc3)cc2n1,13,10,9,13,25,100,100,50,0,0,2.5,12.5,0,0,0,0,1.63,3.27,9.8,16.3,Activity (Helminthosporium [21]): 11.1%; Activity (Helminthosporium [22]): 15.5%; Activity (Helminthosporium [23]): 17.7%; Activity (Helminthosporium [24]): 36.6%
GENTAMICIN,–,–,–,–,–,–,–,–,–,–,–,–,–,–,–,–,–,–,–,–,MIC (Escherichia coli [5]): 4 µg/mL; MIC (Pseudomonas aeruginosa [6]): 2 µg/mL; MIC (Staphylococcus aureus [7]): 2 µg/mL; MIC (Bacillus cereus [8]): 4 µg/mL; inhibition zone (IZ) (Escherichia coli [32]): 24 mm; inhibition zone (IZ) (Pseudomonas aeruginosa [33]): 12 mm; inhibition zone (IZ) (Staphylococcus aureus [34]): 14 mm; inhibition zone (IZ) (Bacillus cereus [35]): 14 mm
